Values after ≈ are worked out from the molar mass of the structure shown.
What was measured:
[1] = Half-life in BALB/c mouse at 20 mg/kg, po as cyclodextrin formulation by LC-MS method; assay type: ADME, organism-based; details: in vivo
In short: (§1)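 BALB/c mice dosed either free (8% DMSO; 1 mg/kg IV or 20 mg/kg oral), or 20 mg/kg oral in 50% w/v hydroxypropyl-β-cyclodextrin, or 20 mg/kg oral in 25% cyclodextrins plus 50% PEG 400. Serial submandibular blood samples stored at -20°C. Plasma measured by isocratic LC-MS (acetonitrile:water 80:20, 0.2 ml/min), quantifier transition m/z 315.0>161.0.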

[2] = target: CYP2C9 (Homo sapiens, UniProt P11712); test: Inhibition of human CYP2C9 expressed in baculovirus-infected insect cells at 10 uM using Luciferin-H as substrate in presence of NADPH by P450-Glo luminescence assay relative to control; details: probe Luciferin-H
[3] = target: Cytochrome P450 2C19 (Homo sapiens, UniProt P33261); test: Inhibition of human CYP2C19 expressed in baculovirus-infected insect cells using Luciferin-H EGE as substrate in presence of NADPH by P450-Glo luminescence assay; assay type: ADME
In short: (§2)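 CYP enzymes as microsomal preparations from baculovirus-infected insect cells, run on the P450-Glo luminogenic substrate platform. A fall in light output indicates inhibition.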

[4] = Solubility of the compound in phosphate buffered saline with 10% DMSO measured after 18 hrs by UV-vis spectroscopic method; assay type: physicochemical
In short: (§3)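 Saturated suspensions prepared at 100 µM in water, 100 µM in PBS, 200 µM in PBS + 10% DMSO and 10 mM in PBS + 50% DMSO. Held 18 h at 25°C, passed through a 0.2 µm filter, then quantified by UV-Vis absorbance at 312 nm using the calculated extinction coefficient.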

[5] = Cytotoxicity against human A549 cells assessed as cell growth by Cell titer-Glo assay; assay type: cell-based
In short: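 A549 and WI-38 cells grown in DMEM with 10% v/v FCS, streptomycin 100 µg/ml and penicillin G 100 U/ml. Cell number read as cellular ATP by CellTiter-Glo luminescence. Growth 60–100% scored non-cytotoxic, 0–60% cytostatic, below 0 cytotoxic.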

[6] = Solubility of the compound in phosphate buffered saline measured after 18 hrs by UV-vis spectroscopic method; assay type: physicochemical; in short: as §3
[7] = target: T1, CYP1A2 (Homo sapiens, UniProt P05177); test: Inhibition of human CYP1A2 expressed in baculovirus-infected insect cells at 10 uM using Luciferin-1A2 as substrate in presence of NADPH by P450-Glo luminescence assay relative to control; assay type: ADME; details: probe Luciferin-1A2; in short: as §2
T1 sequence (P05177 whole entry): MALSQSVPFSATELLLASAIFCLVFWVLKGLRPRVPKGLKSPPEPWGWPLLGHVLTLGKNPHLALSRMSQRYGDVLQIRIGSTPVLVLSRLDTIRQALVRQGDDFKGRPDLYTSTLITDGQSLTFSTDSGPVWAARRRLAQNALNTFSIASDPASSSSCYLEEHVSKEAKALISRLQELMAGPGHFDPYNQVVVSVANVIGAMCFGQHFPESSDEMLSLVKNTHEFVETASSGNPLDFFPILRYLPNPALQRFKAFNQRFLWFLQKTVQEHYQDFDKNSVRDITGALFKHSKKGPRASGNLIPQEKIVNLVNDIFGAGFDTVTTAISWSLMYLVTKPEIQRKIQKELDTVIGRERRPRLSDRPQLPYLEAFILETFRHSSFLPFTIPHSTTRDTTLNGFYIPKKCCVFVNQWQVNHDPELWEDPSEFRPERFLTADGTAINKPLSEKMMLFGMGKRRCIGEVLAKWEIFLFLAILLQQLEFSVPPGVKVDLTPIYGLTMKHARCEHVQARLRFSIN

[8] = Solubility of the compound in water measured after 18 hrs by UV-vis spectroscopic method; assay type: physicochemical; in short: as §3
[9] = target: Cytochrome P450 2D6 (Homo sapiens, UniProt P10635); test: Inhibition of human CYP2D6 expressed in baculovirus-infected insect cells using Luciferin-ME EGE as substrate in presence of NADPH by P450-Glo luminescence assay; assay type: ADME; in short: as §2
[10] = Drug uptake in BALB/c mouse plasma at 20 mg/kg, po measured after 0.75 hrs by LC-MS method; assay type: ADME, organism-based; in short: as §1
[11] = Drug uptake in BALB/c mouse plasma at 20 mg/kg, po as cyclodextrin/PEG400 formulation measured after 0.75 hrs by LC-MS method; assay type: ADME, organism-based; in short: as §1
[12] = Drug uptake in BALB/c mouse plasma at 20 mg/kg, po as 50% cyclodextrin formulation measured after 1 hr by LC-MS method; assay type: ADME, organism-based; in short: as §1
[13] = Drug uptake in BALB/c mouse plasma at 20 mg/kg, po as cyclodextrin/PEG400 formulation measured after 3 hrs by LC-MS method; assay type: ADME, organism-based; in short: as §1
[14] = Drug uptake in BALB/c mouse plasma at 20 mg/kg, po as 50% cyclodextrin formulation measured after 0.25 hrs by LC-MS method; assay type: ADME, organism-based; in short: as §1
[15] = target: CYP2C19 (Homo sapiens, UniProt P33261); test: Inhibition of human CYP2C19 expressed in baculovirus-infected insect cells at 10 uM using Luciferin-H EGE as substrate in presence of NADPH by P450-Glo luminescence assay relative to control; assay type: ADME; details: probe Luciferin-H EGE; in short: as §2
[16] = Drug uptake in BALB/c mouse plasma at 1 mg/kg, iv measured after 30 mins by LC-MS method; assay type: ADME, organism-based; in short: as §1
[17] = Drug uptake in BALB/c mouse plasma at 1 mg/kg, iv measured after 45 mins by LC-MS method; assay type: ADME, organism-based; in short: as §1

Cytochrome P450 2C19, sequence (P33261 whole entry): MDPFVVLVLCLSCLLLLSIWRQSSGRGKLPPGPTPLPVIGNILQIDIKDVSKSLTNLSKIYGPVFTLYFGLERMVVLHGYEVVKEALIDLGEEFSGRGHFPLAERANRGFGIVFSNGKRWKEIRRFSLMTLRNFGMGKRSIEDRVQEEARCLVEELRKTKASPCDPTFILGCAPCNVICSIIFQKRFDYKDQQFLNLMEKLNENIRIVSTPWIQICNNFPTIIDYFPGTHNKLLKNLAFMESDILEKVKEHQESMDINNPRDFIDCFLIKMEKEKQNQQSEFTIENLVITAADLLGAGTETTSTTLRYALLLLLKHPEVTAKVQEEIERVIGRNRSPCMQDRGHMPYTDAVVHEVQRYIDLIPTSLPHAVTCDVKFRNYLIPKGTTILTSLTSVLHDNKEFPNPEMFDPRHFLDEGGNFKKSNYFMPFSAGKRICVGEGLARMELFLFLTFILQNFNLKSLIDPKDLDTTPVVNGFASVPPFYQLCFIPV
CYP2C19, sequence (P33261 whole entry): as above
CYP2C9, sequence (P11712 whole entry): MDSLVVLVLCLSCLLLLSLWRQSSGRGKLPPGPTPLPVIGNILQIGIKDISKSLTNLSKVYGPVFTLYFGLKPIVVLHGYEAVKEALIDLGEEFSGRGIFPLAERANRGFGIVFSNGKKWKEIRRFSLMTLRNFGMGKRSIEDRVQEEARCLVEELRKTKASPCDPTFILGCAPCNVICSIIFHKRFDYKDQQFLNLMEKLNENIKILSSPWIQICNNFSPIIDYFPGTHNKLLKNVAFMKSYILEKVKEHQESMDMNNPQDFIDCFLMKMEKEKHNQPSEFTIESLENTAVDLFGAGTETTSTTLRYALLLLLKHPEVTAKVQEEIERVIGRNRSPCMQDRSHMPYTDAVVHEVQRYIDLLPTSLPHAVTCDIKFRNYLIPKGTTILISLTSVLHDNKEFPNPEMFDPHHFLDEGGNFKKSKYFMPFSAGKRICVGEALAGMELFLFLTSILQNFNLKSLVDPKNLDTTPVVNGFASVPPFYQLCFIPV
Cytochrome P450 2D6, sequence (P10635 whole entry): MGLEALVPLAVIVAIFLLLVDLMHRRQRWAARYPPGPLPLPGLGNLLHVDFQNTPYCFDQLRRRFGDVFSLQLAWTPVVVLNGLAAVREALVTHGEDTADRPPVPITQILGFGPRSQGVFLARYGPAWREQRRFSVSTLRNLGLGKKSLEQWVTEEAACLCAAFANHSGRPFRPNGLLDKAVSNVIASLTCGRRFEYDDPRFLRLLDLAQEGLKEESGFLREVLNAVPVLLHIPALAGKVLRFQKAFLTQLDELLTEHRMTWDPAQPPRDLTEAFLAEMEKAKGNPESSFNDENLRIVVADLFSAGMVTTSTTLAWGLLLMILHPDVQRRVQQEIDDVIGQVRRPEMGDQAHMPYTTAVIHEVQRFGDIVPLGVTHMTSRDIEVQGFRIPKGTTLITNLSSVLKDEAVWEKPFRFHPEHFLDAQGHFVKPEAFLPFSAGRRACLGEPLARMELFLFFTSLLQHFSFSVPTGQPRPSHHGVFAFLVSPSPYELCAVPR

COc1cccc(/C=C/C(=O)c2cc(OC)c(OC)cc2O)c1
half-life [1]: 36.7 min
inhibition at 10 µM [2]: 19%
IC50 [3]: 7.7 µM
solubility at 18 h [4]: 11.4 µM (≈ 3.59 µg/mL)
GI50 [5]: 12.4 µM
solubility at 18 h [6]: 2.37 µM (≈ 0.745 µg/mL)
inhibition at 10 µM [7]: 98%
solubility at 18 h [8]: 0.91 µM (≈ 0.286 µg/mL)
IC50 [9]: 6.8 µM
concentration at 0.75 h [10]: 12 nM
concentration at 0.75 h [11]: 11 nM
concentration at 1 h [12]: 69 nM
concentration at 3 h [13]: 6 nM
concentration at 0.25 h [14]: 1100 nM
inhibition at 10 µM [15]: 49.2%
concentration at 0.5 h [16]: 55 nM
concentration at 0.75 h [17]: 23 nM
